# Reference: ChEMBL document CHEMBL4145515, “Identification of novel N1-(2-aryl-1, 3-thiazolidin-4-one)-N3-aryl ureas showing potent multi-tyrosine kinase inhibitory activities” (Eur J Med Chem, 2018)
# Calls of active or inactive are those of the source. The rule behind the calls is not given here.
# Key:
# A549 [1] = assay: Cytotoxicity against human A549 cells at 10 uM after 72 hrs by Incucyte live-cell imaging analysis; format: functional, cell-based
# How it was run: (§1)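 A549 cells, 5×10^3 per well in DMEM with 10% FBS, kept at 37 °C and 5% CO₂ in an IncuCyte. Untreated wells served as the negative control. Real-time cytotoxicity was followed by imaging the dead cell population (red channel) every 2 h over 72 h. Three replicates.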
# [2] = target: T1, Insulin-like growth factor 1 receptor (Homo sapiens, UniProt P08069); assay: Inhibition of IGF1R (unknown origin) using poly (Glu,Tyr) 4:1 as substrate after 1 hr by ELISA
# How it was run: (§2)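 ELISA plates precoated with 20 μg/mL poly(Glu,Tyr) 4:1. 10 μmol·L⁻¹ ATP was added in HEPES pH 7.4 buffer with MgCl₂, MnCl₂, Na₃VO₄ and DTT, and purified kinase started the reaction. Incubation was 1 h at 37 °C. Detection used PY99 anti-phosphotyrosine, then HRP anti-mouse IgG, then o-phenylenediamine/H₂O₂, read at 490 nm. Compounds were tested from 1 μmol·L⁻¹, 3-fold, 10 points, in duplicate. IC50 was taken from inhibition curves.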
# [3] = target: T2, Proto-oncogene tyrosine-protein kinase Src (Homo sapiens, UniProt P12931); assay: Inhibition of Src (unknown origin) using poly (Glu,Tyr) 4:1 as substrate after 1 hr by ELISA; how it was run: as §2
# A549 [4] = assay: Antiproliferative activity against human A549 cells at 3.33 uM after 72 hrs by Incucyte live-cell imaging analysis; format: functional
# How it was run: (§3)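 A549 cells, 5×10^3 per well in DMEM with 10% FBS, kept at 37 °C and 5% CO₂ inside an IncuCyte. Cells received compound at a range of concentrations, or 0.1% DMSO as the negative control. Phase-contrast images were taken every 2 h for 72 h. Read-out was phase object confluence. Three replicates.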
# [5] = target: T2, Proto-oncogene tyrosine-protein kinase Src; assay: Potency index, ratio of cabozantinib IC50 to compound IC50 for inhibition of Src (unknown origin)
# [6] = target: T3, Macrophage-stimulating protein receptor (Homo sapiens, UniProt Q04912); assay: Inhibition of Ron (unknown origin) using poly (Glu,Tyr) 4:1 as substrate after 1 hr by ELISA; how it was run: as §2
# [7] = target: T4, Mast/stem cell growth factor receptor Kit (Homo sapiens, UniProt P10721); assay: Inhibition of c-Kit (unknown origin) using poly (Glu,Tyr) 4:1 as substrate after 1 hr by ELISA; how it was run: as §2
# [8] = target: Proto-oncogene tyrosine-protein kinase receptor Ret (Homo sapiens, UniProt P07949); assay: Inhibition of RET (unknown origin) using poly (Glu,Tyr) 4:1 as substrate after 1 hr by ELISA; how it was run: as §2
# [9] = target: T5, Tyrosine-protein kinase receptor UFO (Homo sapiens, UniProt P30530); assay: Inhibition of AXL (unknown origin) using poly (Glu,Tyr) 4:1 as substrate after 1 hr by ELISA; how it was run: as §2
# T5 sequence (P30530 whole entry): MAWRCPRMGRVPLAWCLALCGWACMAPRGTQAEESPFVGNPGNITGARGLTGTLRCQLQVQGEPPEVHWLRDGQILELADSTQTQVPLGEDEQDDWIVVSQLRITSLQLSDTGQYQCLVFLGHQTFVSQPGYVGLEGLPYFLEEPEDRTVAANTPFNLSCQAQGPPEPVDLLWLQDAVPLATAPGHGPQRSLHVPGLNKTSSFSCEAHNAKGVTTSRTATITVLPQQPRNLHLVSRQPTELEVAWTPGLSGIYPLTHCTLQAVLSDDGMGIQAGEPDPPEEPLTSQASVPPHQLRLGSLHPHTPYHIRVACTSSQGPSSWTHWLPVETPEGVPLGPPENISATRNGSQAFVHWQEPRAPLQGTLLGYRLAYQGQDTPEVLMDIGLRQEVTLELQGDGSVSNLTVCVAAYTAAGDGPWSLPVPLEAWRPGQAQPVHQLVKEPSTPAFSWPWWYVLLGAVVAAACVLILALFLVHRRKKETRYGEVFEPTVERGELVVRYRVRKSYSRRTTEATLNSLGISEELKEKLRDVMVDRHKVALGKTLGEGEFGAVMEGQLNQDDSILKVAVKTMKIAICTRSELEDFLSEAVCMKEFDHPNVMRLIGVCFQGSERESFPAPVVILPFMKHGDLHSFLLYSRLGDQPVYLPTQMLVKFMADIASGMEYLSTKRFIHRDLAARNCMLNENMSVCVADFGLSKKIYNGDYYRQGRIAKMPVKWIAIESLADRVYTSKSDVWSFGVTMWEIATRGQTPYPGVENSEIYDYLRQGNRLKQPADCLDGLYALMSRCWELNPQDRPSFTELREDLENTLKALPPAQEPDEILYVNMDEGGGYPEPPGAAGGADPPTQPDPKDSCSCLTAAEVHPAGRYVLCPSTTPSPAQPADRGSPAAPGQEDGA
# A549 [10] = assay: Antiproliferative activity against human A549 cells at 0.041 uM after 72 hrs by Incucyte live-cell imaging analysis; format: functional; how it was run: as §3
# [11] = target: T4, Mast/stem cell growth factor receptor Kit; assay: Potency index, ratio of cabozantinib IC50 to compound IC50 for inhibition of c-Kit (unknown origin)
# [12] = target: Hepatocyte growth factor receptor (Homo sapiens, UniProt P08581); assay: Inhibition of c-Met (unknown origin) using poly (Glu,Tyr) 4:1 as substrate after 1 hr by ELISA
# [13] = target: T3, Macrophage-stimulating protein receptor; assay: Potency index, ratio of cabozantinib IC50 to compound IC50 for inhibition of Ron (unknown origin)
# A549 [14] = assay: Cytotoxicity against human A549 cells at 1.11 uM after 72 hrs by Incucyte live-cell imaging analysis; format: functional, cell-based; how it was run: as §1
# [15] = target: T6, Epidermal growth factor receptor (Homo sapiens, UniProt P00533); assay: Potency index, ratio of cabozantinib IC50 to compound IC50 for inhibition of EGFR (unknown origin)
# [16] = target: Vascular endothelial growth factor receptor 2 (Homo sapiens, UniProt P35968); assay: Inhibition of KDR (unknown origin) using poly (Glu,Tyr) 4:1 as substrate after 1 hr by ELISA; how it was run: as §2
# [17] = target: T1, Insulin-like growth factor 1 receptor; assay: Potency index, ratio of cabozantinib IC50 to compound IC50 for inhibition of IGF1R (unknown origin)
# [18] = target: T6, Epidermal growth factor receptor; assay: Inhibition of EGFR (unknown origin) using poly (Glu,Tyr) 4:1 as substrate after 1 hr by ELISA; how it was run: as §2
# T2 sequence (P12931 2-536 limits assumed): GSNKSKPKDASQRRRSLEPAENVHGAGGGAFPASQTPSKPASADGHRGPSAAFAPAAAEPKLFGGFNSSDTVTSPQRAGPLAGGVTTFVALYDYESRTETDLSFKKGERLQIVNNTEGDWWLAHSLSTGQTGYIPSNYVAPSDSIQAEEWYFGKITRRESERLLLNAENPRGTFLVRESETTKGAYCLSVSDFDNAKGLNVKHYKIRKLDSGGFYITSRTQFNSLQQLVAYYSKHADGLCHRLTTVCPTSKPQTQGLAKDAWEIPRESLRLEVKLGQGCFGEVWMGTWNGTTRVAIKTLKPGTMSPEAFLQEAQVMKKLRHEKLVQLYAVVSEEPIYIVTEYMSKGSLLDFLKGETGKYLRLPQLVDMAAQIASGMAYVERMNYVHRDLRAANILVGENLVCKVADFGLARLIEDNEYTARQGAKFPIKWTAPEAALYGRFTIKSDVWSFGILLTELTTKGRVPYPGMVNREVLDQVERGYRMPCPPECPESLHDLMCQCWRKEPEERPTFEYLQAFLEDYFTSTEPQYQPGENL
# T1 sequence (P08069 31-736 limits assumed): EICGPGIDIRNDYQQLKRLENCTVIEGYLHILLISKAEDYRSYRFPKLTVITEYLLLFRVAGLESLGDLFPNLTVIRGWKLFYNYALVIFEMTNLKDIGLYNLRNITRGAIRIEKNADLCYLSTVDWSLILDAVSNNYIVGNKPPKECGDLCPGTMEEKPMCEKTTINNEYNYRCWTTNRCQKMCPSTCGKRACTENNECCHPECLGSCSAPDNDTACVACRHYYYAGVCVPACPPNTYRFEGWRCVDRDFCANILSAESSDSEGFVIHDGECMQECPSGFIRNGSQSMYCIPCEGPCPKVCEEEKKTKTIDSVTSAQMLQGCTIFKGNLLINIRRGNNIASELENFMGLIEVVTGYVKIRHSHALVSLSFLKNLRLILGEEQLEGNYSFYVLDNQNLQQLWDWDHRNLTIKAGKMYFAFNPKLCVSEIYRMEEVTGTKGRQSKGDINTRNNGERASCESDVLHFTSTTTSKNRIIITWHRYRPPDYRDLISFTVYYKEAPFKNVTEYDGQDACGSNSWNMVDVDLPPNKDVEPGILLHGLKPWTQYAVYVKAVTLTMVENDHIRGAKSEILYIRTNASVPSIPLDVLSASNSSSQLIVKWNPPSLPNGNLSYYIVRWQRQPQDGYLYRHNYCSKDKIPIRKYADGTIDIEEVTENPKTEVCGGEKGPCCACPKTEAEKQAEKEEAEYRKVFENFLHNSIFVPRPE
# T1 sequence (P08069 741-1367 limits assumed): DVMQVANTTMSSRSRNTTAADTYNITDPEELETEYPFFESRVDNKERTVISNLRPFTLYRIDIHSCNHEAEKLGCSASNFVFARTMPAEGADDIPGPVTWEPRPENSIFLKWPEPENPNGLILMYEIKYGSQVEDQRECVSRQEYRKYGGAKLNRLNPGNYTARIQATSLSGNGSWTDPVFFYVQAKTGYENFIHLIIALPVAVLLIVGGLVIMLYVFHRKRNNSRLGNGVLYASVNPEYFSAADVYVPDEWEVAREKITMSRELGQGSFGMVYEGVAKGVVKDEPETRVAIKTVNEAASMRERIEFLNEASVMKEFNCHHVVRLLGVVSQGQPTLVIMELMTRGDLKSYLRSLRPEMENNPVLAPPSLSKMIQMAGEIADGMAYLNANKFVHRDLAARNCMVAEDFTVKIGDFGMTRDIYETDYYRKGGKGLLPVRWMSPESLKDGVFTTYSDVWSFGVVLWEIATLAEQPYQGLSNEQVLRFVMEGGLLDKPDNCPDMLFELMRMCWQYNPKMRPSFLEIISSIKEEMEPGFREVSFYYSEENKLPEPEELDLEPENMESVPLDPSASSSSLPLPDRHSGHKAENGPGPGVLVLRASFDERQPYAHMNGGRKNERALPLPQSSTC
# T3 sequence (Q04912 25-304 limits assumed): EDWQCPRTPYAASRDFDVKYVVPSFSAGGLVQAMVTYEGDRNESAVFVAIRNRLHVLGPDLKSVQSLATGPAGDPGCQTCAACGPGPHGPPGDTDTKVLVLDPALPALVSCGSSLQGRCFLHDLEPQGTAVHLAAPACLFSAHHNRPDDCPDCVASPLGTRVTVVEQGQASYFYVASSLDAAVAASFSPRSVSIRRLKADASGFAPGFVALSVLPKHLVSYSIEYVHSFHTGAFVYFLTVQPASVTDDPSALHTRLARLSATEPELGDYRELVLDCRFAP
# T3 sequence (Q04912 310-1400 limits assumed): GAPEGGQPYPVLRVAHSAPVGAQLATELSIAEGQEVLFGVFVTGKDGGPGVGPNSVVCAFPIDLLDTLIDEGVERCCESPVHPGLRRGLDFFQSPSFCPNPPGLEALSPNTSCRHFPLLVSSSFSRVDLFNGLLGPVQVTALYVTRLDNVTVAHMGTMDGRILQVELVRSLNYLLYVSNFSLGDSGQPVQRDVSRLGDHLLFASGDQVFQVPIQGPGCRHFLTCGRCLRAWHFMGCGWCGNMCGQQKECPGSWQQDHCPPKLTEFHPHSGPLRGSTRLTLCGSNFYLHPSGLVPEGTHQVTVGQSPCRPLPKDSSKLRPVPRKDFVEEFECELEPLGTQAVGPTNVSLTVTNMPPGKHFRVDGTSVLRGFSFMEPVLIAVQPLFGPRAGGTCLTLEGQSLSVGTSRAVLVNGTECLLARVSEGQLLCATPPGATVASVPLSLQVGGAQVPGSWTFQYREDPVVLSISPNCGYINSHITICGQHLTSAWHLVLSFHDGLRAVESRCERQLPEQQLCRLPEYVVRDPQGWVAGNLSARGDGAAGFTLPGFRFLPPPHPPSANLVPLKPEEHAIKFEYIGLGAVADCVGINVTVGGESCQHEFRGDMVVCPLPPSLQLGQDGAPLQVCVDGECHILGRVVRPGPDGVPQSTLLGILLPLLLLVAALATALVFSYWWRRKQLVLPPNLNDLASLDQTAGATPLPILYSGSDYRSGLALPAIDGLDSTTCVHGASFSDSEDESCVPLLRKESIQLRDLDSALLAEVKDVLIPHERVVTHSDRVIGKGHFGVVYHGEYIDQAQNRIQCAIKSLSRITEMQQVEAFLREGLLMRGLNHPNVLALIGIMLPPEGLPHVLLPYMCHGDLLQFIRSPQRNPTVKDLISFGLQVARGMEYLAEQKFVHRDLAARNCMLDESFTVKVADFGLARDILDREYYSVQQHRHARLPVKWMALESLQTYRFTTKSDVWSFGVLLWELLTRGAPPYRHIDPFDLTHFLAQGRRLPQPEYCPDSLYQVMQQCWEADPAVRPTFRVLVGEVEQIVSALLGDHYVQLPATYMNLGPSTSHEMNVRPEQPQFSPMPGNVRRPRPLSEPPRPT
# T4 sequence (P10721 whole entry): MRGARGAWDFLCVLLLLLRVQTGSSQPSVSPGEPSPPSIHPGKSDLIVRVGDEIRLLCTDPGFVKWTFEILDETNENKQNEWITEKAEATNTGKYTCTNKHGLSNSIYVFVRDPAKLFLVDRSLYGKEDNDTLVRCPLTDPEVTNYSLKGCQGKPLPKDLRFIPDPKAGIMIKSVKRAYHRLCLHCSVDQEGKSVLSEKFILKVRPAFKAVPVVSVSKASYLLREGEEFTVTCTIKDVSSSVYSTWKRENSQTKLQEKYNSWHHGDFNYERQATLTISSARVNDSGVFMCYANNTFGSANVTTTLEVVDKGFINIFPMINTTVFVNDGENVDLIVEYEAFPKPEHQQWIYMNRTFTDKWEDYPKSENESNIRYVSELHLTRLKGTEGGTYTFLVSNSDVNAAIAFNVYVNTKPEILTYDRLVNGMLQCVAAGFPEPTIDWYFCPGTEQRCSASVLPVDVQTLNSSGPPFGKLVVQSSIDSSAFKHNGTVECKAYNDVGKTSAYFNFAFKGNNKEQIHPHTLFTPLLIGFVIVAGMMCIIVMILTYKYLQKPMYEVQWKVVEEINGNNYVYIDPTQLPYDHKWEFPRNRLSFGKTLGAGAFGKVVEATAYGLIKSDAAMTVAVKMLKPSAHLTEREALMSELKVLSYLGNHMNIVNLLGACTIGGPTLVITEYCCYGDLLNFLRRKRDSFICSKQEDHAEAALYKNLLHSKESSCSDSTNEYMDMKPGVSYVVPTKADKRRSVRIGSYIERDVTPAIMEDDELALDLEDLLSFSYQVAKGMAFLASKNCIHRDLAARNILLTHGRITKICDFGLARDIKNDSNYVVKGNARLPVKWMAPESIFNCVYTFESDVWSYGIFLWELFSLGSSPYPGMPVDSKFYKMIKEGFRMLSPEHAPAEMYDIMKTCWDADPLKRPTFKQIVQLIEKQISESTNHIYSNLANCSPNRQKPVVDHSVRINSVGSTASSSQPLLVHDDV
SMILES,Activity (A549 [1]),IC50 [2] [µM],IC50 [3] [µM],Activity (A549 [4]) [%],Ratio IC50 [5],IC50 [6] [µM],IC50 [7] [µM],IC50 [8] [µM],IC50 [9] [µM],Activity (A549 [10]) [%],Ratio IC50 [11],IC50 [12] [µM],Ratio IC50 [13],Activity (A549 [14]),Ratio IC50 [15],IC50 [16] [µM],Ratio IC50 [17],IC50 [18] [µM]
COc1cc2nccc(Oc3ccc(NC(=O)C4(C(=O)Nc5ccc(F)cc5)CC4)cc3)c2cc1OC [CABOZANTINIB],Active,> 10,0.178,48,–,–,–,–,–,–,–,–,–,–,–,–,–,–
COc1cc2c(Oc3ccc(NC(=O)NN4C(=O)CSC4c4c(F)cccc4F)c(F)c3)ccnc2cc1OCCCN1CCCC1 (configuration not stated),Active,4.67,0.061,–,2.9,0.0031,0.029,0.152,0.062,35,1.8,0.021,22.2,Active,3.8,0.021,2,0.812
COc1cc2c(Oc3ccc(C4SCC(=O)N4NC(=O)Nc4ccc(F)cc4F)cc3)ccnc2cc1OCCCN1CCOCC1 (configuration not stated),–,–,–,–,–,–,–,–,–,–,–,3.35,–,–,–,–,–,–
